Laboratory results: ChEMBL document CHEMBL3046780, “Syntheses and herbicidal activity of new triazolopyrimidine-2-sulfonamides as acetohydroxyacid synthase inhibitor” (Bioorg Med Chem, 2010)

What was measured:
[1] = system: Digitaria sanguinalis; test: Post-emergence herbicidal activity against Digitaria sanguinalis (hairy crabgrass) assessed as growth inhibition at 150 g ai/ha measured 15 days post compound treatment under green house conditions; assay type: functional; settings: 360 h, read-out: GI
In short: (§1)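 Compounds formulated as 100 g/L emulsifiable concentrate (DMF solvent, Tween-80 emulsifier), diluted with water, sprayed post-emergence on pot-grown weeds in clay soil (pH 6.5, 1.6% organic matter). Seeds sown 1-3 cm deep, grown at 15-30 °C. Dicots were treated at the 2-leaf stage and monocots at the 1-leaf stage. Untreated and DMF-treated controls were included. Injury was rated visually 15 days after treatment.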

[2] = system: Galium aparine; test: Post-emergence herbicidal activity against Galium aparine assessed as growth inhibition at 75 g ai/ha measured 15 days post compound treatment under green house conditions; assay type: functional; settings: 360 h, read-out: GI; in short: as §1
[3] = system: Galium aparine; test: Post-emergence herbicidal activity against Galium aparine assessed as growth inhibition at 37.5 g ai/ha measured 15 days post compound treatment under green house conditions; assay type: functional; settings: 360 h, read-out: GI; in short: as §1
[4] = system: Brassica juncea; test: Post-emergence herbicidal activity against Brassica juncea assessed as growth inhibition at 150 g ai/ha measured 15 days post compound treatment under green house conditions; assay type: functional; settings: 360 h, read-out: GI; in short: as §1
[5] = system: Rumex acetosa; test: Post-emergence herbicidal activity against Rumex acetosa assessed as growth inhibition at 75 g ai/ha measured 15 days post compound treatment under green house conditions; assay type: functional; settings: 360 h, read-out: GI; in short: as §1
[6] = system: Cerastium arvense; test: Post-emergence herbicidal activity against Cerastium arvense assessed as growth inhibition at 37.5 g ai/ha measured 15 days post compound treatment under green house conditions; assay type: functional; settings: 360 h, read-out: GI; in short: as §1
[7] = system: Chenopodium album; test: Post-emergence herbicidal activity against Chenopodium album assessed as growth inhibition at 37.5 g ai/ha measured 15 days post compound treatment under green house conditions; assay type: functional; settings: 360 h, read-out: GI; in short: as §1
[8] = system: Poa annua; test: Post-emergence herbicidal activity against Poa annua assessed as growth inhibition at 150 g ai/ha measured 15 days post compound treatment under green house conditions; assay type: functional; settings: 360 h, read-out: GI; in short: as §1
[9] = system: Galium aparine; test: Post-emergence herbicidal activity against Galium aparine assessed as growth inhibition at 150 g ai/ha measured 15 days post compound treatment under green house conditions; assay type: functional; settings: 360 h, read-out: GI; in short: as §1
[10] = system: Eclipta prostrata; test: Post-emergence herbicidal activity against Eclipta prostrata assessed as growth inhibition at 150 g ai/ha measured 15 days post compound treatment under green house conditions; assay type: functional; settings: 360 h, read-out: GI; in short: as §1
[11] = system: Cyperus iria; test: Post-emergence herbicidal activity against Cyperus iria assessed as growth inhibition at 75 g ai/ha measured 15 days post compound treatment under green house conditions; assay type: functional; settings: 360 h, read-out: GI; in short: as §1
[12] = system: Echinochloa crus-galli; test: Post-emergence herbicidal activity against Echinochloa crus-galli (barnyard grass) assessed as growth inhibition at 150 g ai/ha measured 15 days post compound treatment under green house conditions; assay type: functional; settings: 360 h, read-out: GI; in short: as §1
[13] = biological target: T1, Acetolactate synthase, chloroplastic (Arabidopsis thaliana, UniProt P17597)
T1 sequence (P17597 whole entry): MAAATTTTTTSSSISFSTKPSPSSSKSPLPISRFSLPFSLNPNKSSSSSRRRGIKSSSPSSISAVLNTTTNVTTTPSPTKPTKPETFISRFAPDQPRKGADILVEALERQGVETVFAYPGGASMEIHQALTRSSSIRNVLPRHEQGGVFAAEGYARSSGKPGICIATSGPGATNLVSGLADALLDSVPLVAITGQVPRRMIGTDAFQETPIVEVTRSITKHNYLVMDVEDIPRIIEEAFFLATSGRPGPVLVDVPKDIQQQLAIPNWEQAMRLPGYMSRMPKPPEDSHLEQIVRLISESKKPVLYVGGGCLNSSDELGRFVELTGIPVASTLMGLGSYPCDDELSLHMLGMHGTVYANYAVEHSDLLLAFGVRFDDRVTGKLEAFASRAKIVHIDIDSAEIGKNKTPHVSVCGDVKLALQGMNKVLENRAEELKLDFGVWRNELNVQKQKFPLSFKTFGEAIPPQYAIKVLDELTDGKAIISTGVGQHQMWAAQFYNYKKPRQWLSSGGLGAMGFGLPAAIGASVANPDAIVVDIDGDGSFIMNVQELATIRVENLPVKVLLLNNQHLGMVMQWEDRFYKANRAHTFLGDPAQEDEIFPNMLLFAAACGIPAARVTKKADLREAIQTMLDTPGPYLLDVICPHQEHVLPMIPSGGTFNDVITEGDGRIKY

[14] = system: Polygonum humifusum; test: Post-emergence herbicidal activity against Polygonum humifusum assessed as growth inhibition at 150 g ai/ha measured 15 days post compound treatment under green house conditions; assay type: functional; settings: 360 h, read-out: GI; in short: as §1
[15] = system: Amaranthus retroflexus; test: Post-emergence herbicidal activity against Amaranthus retroflexus assessed as growth inhibition at 75 g ai/ha measured 15 days post compound treatment under green house conditions; assay type: functional; settings: 360 h, read-out: GI; in short: as §1
[16] = system: Eclipta prostrata; test: Post-emergence herbicidal activity against Eclipta prostrata assessed as growth inhibition at 37.5 g ai/ha measured 15 days post compound treatment under green house conditions; assay type: functional; settings: 360 h, read-out: GI; in short: as §1
[17] = system: Cyperus iria; test: Post-emergence herbicidal activity against Cyperus iria assessed as growth inhibition at 37.5 g ai/ha measured 15 days post compound treatment under green house conditions; assay type: functional; settings: 360 h, read-out: GI; in short: as §1
[18] = system: Cerastium arvense; test: Post-emergence herbicidal activity against Cerastium arvense assessed as growth inhibition at 150 g ai/ha measured 15 days post compound treatment under green house conditions; assay type: functional; settings: 360 h, read-out: GI; in short: as §1
[19] = system: Chenopodium album; test: Post-emergence herbicidal activity against Chenopodium album assessed as growth inhibition at 75 g ai/ha measured 15 days post compound treatment under green house conditions; assay type: functional; settings: 360 h, read-out: GI; in short: as §1
[20] = system: Cyperus iria; test: Post-emergence herbicidal activity against Cyperus iria assessed as growth inhibition at 150 g ai/ha measured 15 days post compound treatment under green house conditions; assay type: functional; settings: 360 h, read-out: GI; in short: as §1
[21] = system: Amaranthus retroflexus; test: Post-emergence herbicidal activity against Amaranthus retroflexus assessed as growth inhibition at 37.5 g ai/ha measured 15 days post compound treatment under green house conditions; assay type: functional; settings: 360 h, read-out: GI; in short: as §1
[22] = system: Rumex acetosa; test: Post-emergence herbicidal activity against Rumex acetosa assessed as growth inhibition at 150 g ai/ha measured 15 days post compound treatment under green house conditions; assay type: functional; settings: 360 h, read-out: GI; in short: as §1
[23] = system: Amaranthus retroflexus; test: Post-emergence herbicidal activity against Amaranthus retroflexus assessed as growth inhibition at 150 g ai/ha measured 15 days post compound treatment under green house conditions; assay type: functional; settings: 360 h, read-out: GI; in short: as §1
[24] = system: Rumex acetosa; test: Post-emergence herbicidal activity against Rumex acetosa assessed as growth inhibition at 37.5 g ai/ha measured 15 days post compound treatment under green house conditions; assay type: functional; settings: 360 h, read-out: GI; in short: as §1
[25] = system: Polygonum humifusum; test: Post-emergence herbicidal activity against Polygonum humifusum assessed as growth inhibition at 37.5 g ai/ha measured 15 days post compound treatment under green house conditions; assay type: functional; settings: 360 h, read-out: GI; in short: as §1
[26] = system: Chenopodium album; test: Post-emergence herbicidal activity against Chenopodium album assessed as growth inhibition at 150 g ai/ha measured 15 days post compound treatment under green house conditions; assay type: functional; settings: 360 h, read-out: GI; in short: as §1
[27] = system: Eclipta prostrata; test: Post-emergence herbicidal activity against Eclipta prostrata assessed as growth inhibition at 75 g ai/ha measured 15 days post compound treatment under green house conditions; assay type: functional; settings: 360 h, read-out: GI; in short: as §1
[28] = system: Polygonum humifusum; test: Post-emergence herbicidal activity against Polygonum humifusum assessed as growth inhibition at 75 g ai/ha measured 15 days post compound treatment under green house conditions; assay type: functional; settings: 360 h, read-out: GI; in short: as §1
[29] = system: Cerastium arvense; test: Post-emergence herbicidal activity against Cerastium arvense assessed as growth inhibition at 75 g ai/ha measured 15 days post compound treatment under green house conditions; assay type: functional; settings: 360 h, read-out: GI; in short: as §1

Structure (SMILES)	inhibition of growth at 150 g/ha [1]	inhibition of growth at 75 g/ha [2]	inhibition of growth at 37.5 g/ha [3]	inhibition of growth at 150 g/ha [4]	inhibition of growth at 75 g/ha [5]	inhibition of growth at 37.5 g/ha [6]	inhibition of growth at 37.5 g/ha [7]	inhibition of growth at 150 g/ha [8]	inhibition of growth at 150 g/ha [9]	inhibition of growth at 150 g/ha [10]	inhibition of growth at 75 g/ha [11]	inhibition of growth at 150 g/ha [12]	inhibition of growth at 150 g/ha [14]	inhibition of growth at 75 g/ha [15]	inhibition of growth at 37.5 g/ha [16]	inhibition of growth at 37.5 g/ha [17]	inhibition of growth at 150 g/ha [18]	inhibition of growth at 75 g/ha [19]	inhibition of growth at 150 g/ha [20]	inhibition of growth at 37.5 g/ha [21]	other results
Cc1ccn2nc(S(=O)(=O)Nc3c(F)cccc3F)nc2n1	≥ 80%	50%	50%	≥ 90%	50%	≥ 90%	50%	50%	≥ 80%	≥ 90%	50%	50%	≥ 90%	≥ 90%	≥ 90%	50%	≥ 90%	≥ 90%	50%	≥ 90%	Ki [13]: 0.36 µM; inhibition of growth at 150 g/ha [22]: ≥ 80%; inhibition of growth at 150 g/ha [23]: ≥ 90%; inhibition of growth at 37.5 g/ha [24]: 50%; inhibition of growth at 37.5 g/ha [25]: ≥ 80%; inhibition of growth at 150 g/ha [26]: ≥ 90%; inhibition of growth at 75 g/ha [27]: ≥ 90%; inhibition of growth at 75 g/ha [28]: ≥ 90%; inhibition of growth at 75 g/ha [29]: ≥ 90%
COc1ccn2nc(S(=O)(=O)Nc3cccc(Cl)c3Cl)nc2n1	< 50%	50%	50%	≥ 80%	50%	< 50%	< 50%	< 50%	50%	≥ 50%	50%	< 50%	50%	50%	50%	50%	< 50%	< 50%	50%	50%	Ki [13]: 14.8 µM; inhibition of growth at 150 g/ha [22]: 50%; inhibition of growth at 150 g/ha [23]: ≥ 50%; inhibition of growth at 37.5 g/ha [24]: 50%; inhibition of growth at 37.5 g/ha [25]: 50%; inhibition of growth at 150 g/ha [26]: < 50%; inhibition of growth at 75 g/ha [27]: 50%; inhibition of growth at 75 g/ha [28]: 50%; inhibition of growth at 75 g/ha [29]: < 50%
Cc1nc(C(F)(F)F)cc2nc(S(=O)(=O)Nc3c(F)cccc3F)nn12	< 50%	≥ 80%	50%	≥ 80%	50%	50%	≥ 80%	< 50%	≥ 80%	≥ 80%	< 50%	< 50%	50%	< 50%	50%	< 50%	50%	≥ 80%	< 50%	< 50%	Ki [13]: 70.6 µM; inhibition of growth at 150 g/ha [22]: 50%; inhibition of growth at 150 g/ha [23]: < 50%; inhibition of growth at 37.5 g/ha [24]: 50%; inhibition of growth at 37.5 g/ha [25]: < 50%; inhibition of growth at 150 g/ha [26]: ≥ 90%; inhibition of growth at 75 g/ha [27]: ≥ 80%; inhibition of growth at 75 g/ha [28]: < 50%; inhibition of growth at 75 g/ha [29]: 50%
COC(=O)c1cccc(Cl)c1NS(=O)(=O)c1nc2c(Cl)c(C)nc(C)n2n1	< 50%	≥ 80%	≥ 80%	≥ 90%	50%	< 50%	≥ 80%	< 50%	≥ 80%	≥ 50%	50%	< 50%	50%	50%	50%	50%	50%	≥ 80%	50%	50%	inhibition of growth at 150 g/ha [22]: 50%; inhibition of growth at 150 g/ha [23]: 50%; inhibition of growth at 37.5 g/ha [24]: 50%; inhibition of growth at 37.5 g/ha [25]: 50%; inhibition of growth at 150 g/ha [26]: ≥ 80%; inhibition of growth at 75 g/ha [27]: 50%; inhibition of growth at 75 g/ha [28]: 50%; inhibition of growth at 75 g/ha [29]: 50%
Cc1nc(C(F)(F)F)cc2nc(S(=O)(=O)Nc3c(Cl)cccc3Cl)nn12	< 50%	≥ 80%	50%	≥ 90%	≥ 80%	< 50%	≥ 80%	< 50%	≥ 80%	≥ 90%	50%	< 50%	≥ 80%	< 50%	50%	50%	50%	≥ 80%	50%	< 50%	Ki [13]: 5.02 µM; inhibition of growth at 150 g/ha [22]: ≥ 80%; inhibition of growth at 150 g/ha [23]: < 50%; inhibition of growth at 37.5 g/ha [24]: ≥ 80%; inhibition of growth at 37.5 g/ha [25]: 50%; inhibition of growth at 150 g/ha [26]: ≥ 90%; inhibition of growth at 75 g/ha [27]: 50%; inhibition of growth at 75 g/ha [28]: ≥ 80%; inhibition of growth at 75 g/ha [29]: 50%
